Source: ChEMBL document CHEMBL1122805, “Structure-activity relationships of sparsomycin and its analogues. Octylsparsomycin: the first analogue more active than sparsomycin” (1984)
Values after ≈ are worked out from the molar mass of the structure shown. Active and inactive are the calls of the source. The rule behind the calls is not given here.

Key:
L1210 [1] = test: In vitro cytostatic activity and inhibition of leukemia L1210 cells. The dose causing 50% of inhibition of colony formation (ID50) relative to untreated control cells; format: functional; details: Mus musculus, read-out: ID50 (the source's name)
Method in brief: (§1)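 Mouse leukemia L1210 cells taken from suspension culture; 100 cells plated per dish in soft agar medium (Dulbecco's with 20% horse serum, 2-mercaptoethanol, L-asparagine, DEAE-dextran, 0.3% agar) containing compound at several concentrations. Continuous exposure 8 days, 37 °C, 10% CO2, humidified. Colonies counted; ID50 from dose-effect curves versus untreated controls. Highest dose tested 100 μg/mL.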

L1210 [2] = test: In vitro cytostatic activity and inhibition of leukemia L1210 cells. The dose causing 50% of inhibition of colony formation (ID50) relative to untreated control cells; NA-Not Active; format: functional, cell-based; details: Mus musculus; method in brief: as §1

Structure (SMILES)	IC50 (L1210 [1]) [µg/mL]	ID50 (L1210 [2])
Cc1nc(O)nc(O)c1/C=C/C(=O)N[C@@H](CO)CSC[S+](C)[O-] (some centres undefined)	66 (≈ 183 µM)	
CSC[S@@+]([O-])C[C@@H](CO)NC(=O)/C=C/c1c(C)[nH]c(=O)[nH]c1=O		inactive
CSCSC[C@@H](CO)NC(=O)/C=C/c1c(C)nc(O)nc1O		inactive
CCCCCCCCSC[S+]([O-])C[C@H](CO)NC(=O)/C=C/c1c(C)nc(O)nc1O (some centres undefined)	0.05 (≈ 0.109 µM)	
CSC[S@+]([O-])C[C@H](CO)NC(=O)/C=C/c1c(C)[nH]c(=O)[nH]c1=O	0.15 (≈ 0.415 µM)	
CSC[S@+]([O-])C[C@@H](CO)NC(=O)/C=C/c1c(C)nc(O)nc1O		inactive
CSC[S@@+]([O-])C[C@H](CO)NC(=O)/C=C/c1c(C)[nH]c(=O)[nH]c1=O	2.1 (≈ 5.81 µM)	
Cc1nc(O)nc(O)c1/C=C/C(=O)N[C@H](CO)CSC[S+](C)[O-] (some centres undefined)		inactive
CSCSC[C@H](CO)NC(=O)/C=C/c1c(C)nc(O)nc1O	4.4 (≈ 12.7 µM)	
